Assay results from ChEMBL document CHEMBL1145922, “1,2-benzisoxazole phosphorodiamidates as novel anticancer prodrugs requiring bioreductive activation” (J Med Chem, 2003).

Columns and labels:
Format in all cases: functional
[1] = species: Homo sapiens; test: Percent formation of compound upon incubation of 15 for 60 minutes with human P450 reductase microsomes in hypoxic condition in presence of NADPH and pCMBA at a concentration of 2 mM
Outline: (§1)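 Human or rat P450 reductase microsomes at 1 mg/mL protein, substrate 0.25 mM and cofactor 0.5 mM; pCMBA 2 mM where stated. Anaerobic samples purged with nitrogen 15–20 min in septum-sealed vials. 60 min at 37 °C, stopped with ice-cold methanol. Ketone metabolite quantified by HPLC (C-18, methanol/water 50:50, UV 254 nm) as percent of equimolar substrate. Mean of two experiments.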

[2] = species: Rattus norvegicus; test: Percent formation of compound upon incubation of 15 with phenobarbit-induced rat liver microsomal fraction in hypoxic condition in presence of pCMBA at a concentration of 4 mM
Outline: (§2)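 Phenobarbital-induced rat liver microsomes; inhibitors SKF-525A (in methanol) or pCMBA (in DMF) at 0–4 mM final. pCMBA preincubated 30 min before NADPH; SKF-525A incubated 15 min with microsomes and NADPH. Hypoxic samples nitrogen-purged. Substrate 2.5 mM added, 30 min at 37 °C. Ketone metabolite by HPLC at 254 nm as percent of substrate; % inhibition relative to no inhibitor. Mean of two experiments.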

[3] = species: Rattus norvegicus; test: Percent formation of compound upon incubation of 15 with phenobarbit-induced rat liver microsomal fraction in oxic condition in presence of SKF-525A at a concentration of 0 mM; outline: as §2
[4] = species: Rattus norvegicus; test: Tested for formation of compound upon incubation of compound 15 for 30 minutes with rat liver subcellular fractions in oxic condition in the presence of NADPH
Outline: (§3)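 Phenobarbital-induced rat liver S-9 fraction (2 mL) with 5 mM cofactor (NADPH, NADH, benzaldehyde or 2-hydroxypyrimidine), substrate 2.5 mM final, added in methanol/water 50:50; aerobic, 30 min at 37 °C. Quenched with ice-cold methanol, proteins spun down, supernatant analysed by reverse-phase C-18 HPLC, UV 254 nm; ketone metabolite given as percent of equimolar substrate; three experiments.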

[5] = species: Rattus norvegicus; test: Percent formation of compound upon incubation of 15 with phenobarbit-induced rat liver microsomal fraction in oxic condition in presence of pCMBA at a concentration of 0 mM; outline: as §2
[6] = species: Rattus norvegicus; test: Percent formation of compound upon incubation of 15 with phenobarbit-induced rat liver microsomal fraction in oxic condition in presence of pCMBA at a concentration of 4 mM; outline: as §2
[7] = species: Rattus norvegicus; test: Percent inhibition of formation of compound upon incubation of 15 with phenobarbit-induced rat liver microsomal fraction in oxic condition in presence of SKF-525A at a concentration of 2 mM; outline: as §2
[8] = species: Rattus norvegicus; test: Tested for formation of compound upon incubation of compound 15 for 30 minutes with rat liver cystolic fractions in hypoxic condition in the absence of cofactor
Outline: (§4)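 Phenobarbital-induced rat liver S-9, microsomal or cytosolic fraction with 5 mM cofactor (NADPH, NADH, benzaldehyde or 2-hydroxypyrimidine) or none. Substrate 2.5 mM final, added from methanol/water 50:50. Hypoxic vials purged with nitrogen 15–20 min. 30 min at 37 °C, quenched with ice-cold methanol. Ketone metabolite by HPLC at 254 nm as percent of equimolar substrate.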

[9] = species: Rattus norvegicus; test: Tested for formation of compound upon incubation of compound 15 for 30 minutes with rat liver cystolic fractions in oxic condition in the presence of NADPH; outline: as §4
[10] = species: Rattus norvegicus; test: Tested for formation of compound upon incubation of compound 15 for 30 minutes with rat liver subcellular fractions in oxic condition in the presence of 2-hydroxypyrimidine; outline: as §3
[11] = species: Rattus norvegicus; test: Percent formation of compound upon incubation of 15 with phenobarbit-induced rat liver microsomal fraction in hypoxic condition in presence of pCMBA at a concentration of 1 mM; outline: as §2
[12] = species: Rattus norvegicus; test: Tested for formation of compound upon incubation of compound 15 for 30 minutes with rat liver subcellular fractions in oxic condition in the presence of benzaldehyde; outline: as §3
[13] = species: Rattus norvegicus; test: Tested for formation of compound upon incubation of compound 15 for 30 minutes with uninduced rat liver S-9 fractions in hypoxic condition in the absence of cofactor
Outline: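 Uninduced rat liver S-9 (22.5 mg/mL protein, 2 mL) with 5 mM NADPH or no cofactor, substrate 2.5 mM final; hypoxic samples nitrogen-purged 15–20 min in septum-sealed vials, else aerobic; 30 min at 37 °C. Methanol quench, centrifugation, C-18 HPLC with UV 254 nm; metabolite as percent of equimolar substrate. NADPH runs three experiments, no-cofactor runs two.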

[14] = species: Rattus norvegicus; test: Tested for formation of compound upon incubation of compound 15 for 30 minutes with rat liver microsomal fractions in oxic condition in the absence of cofactor; outline: as §4
[15] = species: Rattus norvegicus; test: Tested for formation of compound upon incubation of compound 15 for 30 minutes with rat liver microsomal fractions in oxic condition in the presence of NADPH; outline: as §4
[16] = species: Rattus norvegicus; test: Tested for formation of compound upon incubation of compound 15 for 30 minutes with rat liver subcellular fractions in hypoxic condition in the absence of cofactor; outline: as §4
[17] = species: Rattus norvegicus; test: Tested for formation of compound upon incubation of compound 15 for 30 minutes with rat liver subcellular fractions in hypoxic condition in the presence of 2-hydroxypyrimidine; outline: as §4
[18] = species: Rattus norvegicus; test: Tested for formation of compound upon incubation of compound 15 for 30 minutes with rat liver subcellular fractions in hypoxic condition in the presence of NADH; outline: as §4
[19] = species: Rattus norvegicus; test: Tested for formation of compound upon incubation of compound 15 for 30 minutes with rat liver subcellular fractions in hypoxic condition in the presence of NADPH; outline: as §4
[20] = species: Rattus norvegicus; test: Percent inhibition of formation of compound upon incubation of 15 with phenobarbit-induced rat liver microsomal fraction in hypoxic condition in presence of pCMBA at a concentration of 1 mM; outline: as §2
[21] = species: Rattus norvegicus; test: Percent inhibition of formation of compound upon incubation of 15 with phenobarbit-induced rat liver microsomal fraction in hypoxic condition in presence of pCMBA at a concentration of 2 mM; outline: as §2
[22] = species: Rattus norvegicus; test: Percent inhibition of formation of compound upon incubation of 15 with phenobarbit-induced rat liver microsomal fraction in hypoxic condition in presence of pCMBA at a concentration of 4 mM; outline: as §2
[23] = species: Rattus norvegicus; test: Percent inhibition of formation of compound upon incubation of 15 with phenobarbit-induced rat liver microsomal fraction in hypoxic condition in presence of SKF-525A at a concentration of 1 mM; outline: as §2
[24] = species: Rattus norvegicus; test: Percent inhibition of formation of compound upon incubation of 15 with phenobarbit-induced rat liver microsomal fraction in hypoxic condition in presence of SKF-525A at a concentration of 2 mM; outline: as §2
[25] = species: Rattus norvegicus; test: Percent inhibition of formation of compound upon incubation of 15 with phenobarbit-induced rat liver microsomal fraction in hypoxic condition in presence of SKF-525A at a concentration of 4 mM; outline: as §2
[26] = species: Rattus norvegicus; test: Percent inhibition of formation of compound upon incubation of 15 with phenobarbit-induced rat liver microsomal fraction in oxic condition in presence of SKF-525A at a concentration of 1 mM; outline: as §2
[27] = species: Rattus norvegicus; test: Percent formation of compound upon incubation of 15 for 60 minutes with rat P450 reductase microsomes in hypoxic condition in presence of NADPAH; outline: as §1
[28] = species: Rattus norvegicus; test: Percent formation of compound upon incubation of 15 with phenobarbit-induced rat liver microsomal fraction in hypoxic condition in presence of SKF-525A at a concentration of 4 mM; outline: as §2

Work on `CCC(=O)c1ccccc1O` yielded a Formation [1] of 0.6%, a Formation [2] of 0.5% and a Formation [3] of 44.9%. For the same compound, the Formation [4] was 80.9%, the Formation [5] was 68.8% and the Formation [6] was 0.7%. For the same compound, the inhibition [7] was 14%, the Formation [8] was 1.4% and the Formation [9] was 0.7%. The Formation [10] was 0.6%, the Formation [11] was 0.7% and the Formation [12] was 0.7%. It also gave a Formation [13] of 0.9%, a Formation [14] of 0.6% and a Formation [15] of 73%. It also gave a Formation [16] of 2.2%, a Formation [17] of 0.5% and a Formation [18] of 28.5%. It also gave a Formation [19] of 88.5%, an inhibition [20] of 99% and an inhibition [21] of 99%. The inhibition [22] was 99%, the inhibition [23] was 23% and the inhibition [24] was 29%. It also gave an inhibition [25] of 36%, an inhibition [26] of 18% and a Formation [27] of 1.7%. For the same compound, the Formation [28] was 45%.
